Reference: article PMC12373759 (Communications Medicine, 2025)
Several values for one entry are separate records, joined by “and”; a condition that tells them apart may be missing. Equal values may be shown once. Bridge positions count the residues as written; N and C are the ends. Square brackets hold non-standard residues; d marks the D form. Peptide text beside a SMILES is read from it. * marks the point of attachment. DOTA = O=C(O)CN1CCN(CC(=O)O)CCN(CC(=O)*)CCN(CC(=O)O)CC1; Thr(ol) = C[C@@H](O)[C@H](N)CO

What was measured:
corticotropinomas = conditions: PET/CT; cited from earlier work
[1] = target: T1, recombinant human V1b receptor (Homo sapiens, UniProt P47901); test: In-vitro receptor binding assay
T1 sequence (P47901 1-424): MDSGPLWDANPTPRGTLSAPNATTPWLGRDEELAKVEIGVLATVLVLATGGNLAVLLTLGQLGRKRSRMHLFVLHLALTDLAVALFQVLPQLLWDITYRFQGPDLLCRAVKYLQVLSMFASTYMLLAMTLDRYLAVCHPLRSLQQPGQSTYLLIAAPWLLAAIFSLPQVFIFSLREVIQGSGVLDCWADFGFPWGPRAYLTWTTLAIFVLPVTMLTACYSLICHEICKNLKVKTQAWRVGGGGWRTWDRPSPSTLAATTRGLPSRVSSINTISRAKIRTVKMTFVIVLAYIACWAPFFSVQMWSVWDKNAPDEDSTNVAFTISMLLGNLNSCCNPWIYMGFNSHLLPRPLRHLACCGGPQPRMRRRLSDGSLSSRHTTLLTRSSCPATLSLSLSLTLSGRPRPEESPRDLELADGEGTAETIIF

Sterility test = conditions: no visible growth or turbidity for up to 14 days
[2] = Stability in human serum at 37 °C; type: in vitro ADME
[3] = Shelf-life / stability in normal saline; type: physicochemical
How it was run: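 Shelf-life: radiotracer kept in normal saline at room temperature and examined for up to 4 h.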

Endotoxin test = conditions: V = 2 mL, dilution factor 10; limit <175 EU/V
How it was run: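 Chromogenic endotoxin assay per USP 85 on the in-house-prepared radiotracer. Results and the acceptance limit are expressed as endotoxin units per injection volume (EU/V).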

corticotropinoma = conditions: cited from earlier work
[4] = Plasma protein binding, TCA precipitation method; type: in vitro ADME; conditions: 37 °C, 10% TCA
[5] = Ex vivo biodistribution in healthy Wistar rats
How it was run: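 Nine healthy male Wistar rats (16 weeks, 274 ± 13 g) each received 8 ± 1.1 MBq radiotracer IV via the penile vein. Under ketamine (40 mg/kg) plus xylazine (4 mg/kg) anaesthesia, rats were killed by cervical dislocation at 30, 60 and 120 min (n = 3 per time). Organs were weighed and gamma-counted (NaI(Tl)). %ID/g used injected counts corrected for injection-site and syringe residues. Blood pool was taken as 7% of body weight. Mean ± SD.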

[6] = cited from earlier work

Compound: OC[C@H]1OC(O)[C@H]([18F])[C@@H](O)[C@@H]1O (some centres unmarked) [[^18F]FDG]
- sensitivity for corticotropinomas (corticotropinomas): 40%

Compound: C[C@@H](O)[C@@H](CO)NC(=O)[C@@H](CCCNC(=N)N)NC(=O)[C@@H]1CCCN1C(=O)[C@@H]1CSSC[C@H](NC(=O)[C@H](Cc2ccccc2)NC(=O)CN2CCN(CC(=O)O)CCN(CC(=O)O)CCN(CC(=O)O)CC2)C(=O)N[C@@H](Cc2ccc(O)cc2)C(=O)N[C@@H](Cc2ccccc2)C(=O)N[C@@H](CCC(N)=O)C(=O)N[C@@H](CC(N)=O)C(=O)N1 [[^68Ga]Ga-DOTA-mDesmo, metal not drawn] ({DOTA}-FCYFQNCP[dR][Thr(ol)]; disulfide 2-7)
- Binding (%) (Mean ± SD) ([1]; V1b 15.6 nM, tracer 0.3 µM): 5.1 ± 1.3%
- Binding (%) (Mean ± SD) ([1]; V1b 62.5 nM, tracer 0.3 µM): 25.7 ± 2.4%
- Binding (%) (Mean ± SD) ([1]; V1b 125 nM, tracer 0.3 µM): 30.7 ± 1.9%
- Binding (%) (Mean ± SD) ([1]; V1b 250 nM, tracer 0.3 µM): 44 ± 2.2%
- Binding (%) (Mean ± SD) ([1]; V1b 250 nM, tracer 0.3 µM + cold DOTA-mDesmo 5 µM): 38.8 ± 1.7%
- Binding (%) (Mean ± SD) ([1]; V1b 250 nM, tracer 0.3 µM + cold DOTA-mDesmo 20 µM): 22% and 22.1 ± 2.1%
- sterility (Sterility test): sterile
- stability (single radio peak at Rf 0.0) [2]: up to 4 h
- stability (single radio peak at Rf 0.0) ([3]; PBS, 37 °C): up to 4 h
- shelf-life (single radio peak at Rf 0.0) ([3]; normal saline, room temperature): up to 4 h
- endotoxin value (Endotoxin test): 8.6 ± 1.2 EU/V
- uptake in the pituitary of patients with ECS (corticotropinoma; 4 patients of ECS): no uptake
- diagnostic accuracy (corticotropinoma; PET/CT, 24 patients of CD): 100%
- patients of CD in whom the pituitary tumor was localized (corticotropinoma; of 24 patients of CD): 24 patients
- fraction unbound at 1 h [4]: 0.344
- total blood pool, share of the injected activity ([5]; 120 min, blood volume assumed 7% of body weight): ~ 3%
- route of excretion ([5]; rat, in vivo): primarily excreted via the renal route
- clearance from muscles, lungs, adrenals, liver, pancreas, spleen and heart ([5]; time following administration): ≤ 120 min

Compound: Desmopressin
- plasma half-life [6]: ~ 55 min
